# Assay results from BindingDB's records for doi:10.1021/jm960807v (University of Florence, 1997).
# Molecular target: T1, 3-oxo-5-alpha-steroid 4-dehydrogenase 2 (Homo sapiens, UniProt P31213)
# T1 sequence (P31213 whole entry): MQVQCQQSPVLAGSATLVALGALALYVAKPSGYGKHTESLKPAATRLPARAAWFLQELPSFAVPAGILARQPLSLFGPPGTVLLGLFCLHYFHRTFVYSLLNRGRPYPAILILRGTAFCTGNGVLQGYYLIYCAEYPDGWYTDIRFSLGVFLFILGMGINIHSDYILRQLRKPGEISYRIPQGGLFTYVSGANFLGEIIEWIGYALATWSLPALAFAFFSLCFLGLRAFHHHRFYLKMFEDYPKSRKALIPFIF
# Assay: Inhibitory activity against 5-alpha Reductase-2 on human prostate homogenates from surgically derived benign hyperplastic tissue
# In short: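 Benign hyperplastic human prostate tissue, stored at -80 °C, was homogenized near 0 °C in 50 mM TRIS pH 7.4 with salts, nicotinamide and sucrose, spun at 200g, and the combined supernatants were used. Homogenate (0.1 mg protein) was incubated with 30 nM testosterone (9% [3H]) and 0.3 mM NADPH for 30 min at 37 °C, with the inhibitor added alongside the substrate. Inhibitor range was 10⁻¹⁰–10⁻⁵ M. DHT conversion was read by TLC and scintillation, in duplicate.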
row,IC50,SMILES
1,4.6 µM,C[C@]12CC=C3[C@@H](CCC4=CC(=O)CCN43)C1CCC2=O (some centres not stated)
2,> 100 µM,C[C@]12CCC3=C4C(=O)CCN=C4CCC3[C@@H]1CCC2=O (some centres not stated)
